Experimental data as given in ChEMBL document CHEMBL4513216, “Probing the Open Global Health Chemical Diversity Library for Multistage-Active Starting Points for Next-Generation Antimalarials” (ACS Infect Dis, 2020).

Experiment: Toxicity liver stage against HepG2, at 10uM
Type: cell-based
Set-up: test concentration 10 uM, cell line HepG2-A16-CD81EGFP
Conditions: human, HepG2-A16-CD81EGFP cells; read-out: INHIBITION
Method in brief: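 Uninfected HepG2-A16-CD81EGFP cells, 3 × 10^3 per well, 1536-well, plated on prespotted compound at 10 μM final, parasite-free screening media added to match infected plates; puromycin 10 μM positive, DMSO 0.5% negative; run in parallel with 48 h PbLuc assay at 37 °C, 5% CO2; viability by CellTiter-Glo luminescence, normalized to controls.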

Structure (SMILES)	cytotoxicity at 10 µM [%]
CCSc1nc2ccccc2c(=O)n1OCC(=O)OC	-5.49
O=C1CN(c2ccc(CNC(=O)Nc3nnc(C4CC4)s3)cc2)CCN1	-3.73
Cc1cc(S(=O)(=O)N(CC(N)=O)CC(C)C)ccc1Br	-10.1
OC(c1ccccc1)C1CCN(Cc2csc(-c3ncccn3)n2)CC1 (stereo unspecified)	-3.87
CC(C)(C)C(CCO)NC(=O)Nc1ccncc1 (stereo unspecified)	-3.28
CN1CCC(N[C@@H]2CO[C@H](CNC(=O)Nc3ccccc3)[C@H]2O)CC1	6.31
O=C(NC[C@H]1OC[C@@H](NC2CCC(F)(F)CC2)[C@@H]1O)c1ccccc1	-4.1
COc1ccc(CC(=O)N2CC(=O)NCC(C)(C)C2)cc1	-0.634
O=C(Nc1cccc(C(F)(F)F)c1)N1CCN(CCn2ccnc2)CC1	-25.3
CS(=O)(=O)N1CCN(C(=O)C2CSCCC(=O)N2)CC1 (stereo unspecified)	0.565
O=C(c1ccc2[nH]ccc2c1)N1CCCSCC1CN1CCCC1 (stereo unspecified)	9.4
Cc1cncc(Oc2ccc(CN)cc2)n1	9.81
CCc1cnc(N2CCC3(CCN(Cc4cccc(C)c4)C3=O)C2)nc1 (stereo unspecified)	-0.891
CCCS(=O)(=O)N1CCOC2(COCCN(C(C)=O)C2)C1 (stereo unspecified)	19.9
O=C([C@H]1COC[C@H]2CN(CC3CC3)C[C@H]21)N1CCOCC1	11.8
CO[C@@H]1CCN(c2ncc(F)cn2)[C@@H]2CN(CC3CC3)C[C@@H]21	12.3
Cc1ccsc1C(=O)N1CCCn2nnc(Cn3cccn3)c2C1	7.37
CC(C)Nc1ncnc2c1CCN(c1cc(C(F)(F)F)ncn1)CC2	6.07
O=C(NCc1cccnc1)C1=NOC2(CCCN(CCO)C2)C1 (stereo unspecified)	5.66
COc1cc(C2SCC(=O)Nc3n[nH]cc32)cc(OC)c1O (stereo unspecified)	7.85
CCn1nc(C)c2c1cnn2CCNS(=O)(=O)c1cccs1	4.51
Clc1cccc(Cl)c1CNCCOc1ccccn1	-13.2
O=C(NCC(F)F)c1cc(-c2ccccc2)nc2ncnn12	-3.37

Structure (SMILES)	cytotoxicity at 10 µM [%]
CCOC(=O)C1=NOC(Cc2cc(OC)c3c(c2)OCO3)C1 (stereo unspecified)	9.98
Cc1cccc(NC(=O)c2cccc(OCc3nnnn3C)c2)n1	3
CN[C@@H]1CCC[C@@H](Oc2ccccc2Oc2ccc(C)cc2)[C@@H]1O	-14.2
Cc1nccn1-c1nccnc1C1CCCN(C2CCCC2)C1 (stereo unspecified)	-0.55
CN(C(=O)c1cn(C)cn1)[C@@H]1CCC[C@@H](Oc2ccccc2)[C@@H]1O	23
NCCn1nc(C2CCN(Cc3ccccc3)C2)c2nccnc21 (stereo unspecified)	0.975
Cc1nc(CC(=O)N2CCc3nc(-c4cnccn4)nc(O)c3C2)cs1	16.2
COc1cc(Br)cc(CNC2CCCNC2=O)c1O (stereo unspecified)	2.37
CC(O)CN(Cc1cccc(C(=O)N(C)C)c1)c1ccccc1 (stereo unspecified)	2.45
COCCCN(C)c1cc(C(F)(F)F)nc(-c2cccnc2)n1	-4.83
CN(Cc1cscn1)C(=O)C(c1ccccc1)N1CCSCC1 (stereo unspecified)	9.26
O=C1OCCC1N1CCN(c2ccccn2)CC1 (stereo unspecified)	7.37
Cc1n[nH]cc1CNC(=O)Nc1cccc(OCC(F)(F)F)c1	8.64
Cn1cc(CCNC(=O)c2cc3ccccc3nc2N2CCCC2)cn1	-1.29
O=S(=O)(c1cc2ccccc2o1)N1CCCC1	20.2
N#Cc1c(Cl)nsc1NCc1ccc(N2CCSCC2)cc1	1.24
CCN1CCN(C(C)CNC(=O)Nc2nc3ccccc3s2)CC1 (stereo unspecified)	-2.32
O=C(c1ccc(F)c(Br)c1)N1CCCN2CCCC2C1 (stereo unspecified)	-0.746
CNS(=O)(=O)c1cccc(C(C)NCc2ccc(F)c(F)c2)c1 (stereo unspecified)	16.2
CCS(=O)(=O)c1ccc(N2CCC(NC(=O)CC3CCCC3)CC2)cc1	22.7
Cc1ccc(C(=O)NCCNCC2CNc3ccnn3C2)cc1F (stereo unspecified)	-1.62
O=C(CCc1ccsc1)NC1CCN(c2cccc(F)c2)CC1	-3.89
CNc1cc(N2CCCC2CNCc2ccco2)ncn1 (stereo unspecified)	-10.4

Structure (SMILES)	cytotoxicity at 10 µM [%]
Cn1cc(NC(=O)CCc2ccsc2)ccc1=O	-2.9
Cc1nc(CCNC(Cc2ccncc2)C(F)(F)F)cs1 (stereo unspecified)	-1.48
CC(NCc1cnc(C2CCC2)s1)c1ccc(-n2cccn2)cc1 (stereo unspecified)	7.67
Cc1noc(CS(=O)(=O)C/C=C/c2ccccc2)n1	-10.9
CCSCc1cccc(NC(=O)N(C)Cc2ncnn2C)c1	-0.477
CCOc1ccccc1Oc1ccc(CN)cn1	6.03
Cc1cnc(CCN(C)C(=O)c2ccc(O)nc2C)s1	-1.56
CCOc1ccc(CSC(C)c2nc(C)no2)nc1 (stereo unspecified)	-9.32
CCC1CN(C)c2ccccc2CN1C(=O)Nc1cccc(F)c1 (stereo unspecified)	5.9
CN(CCS(=O)(=O)c1cc(Cl)ccc1Cl)CC(=O)Nc1cccc(F)c1	13.9
CCOCCNC(=O)C(CCSC)NC(=O)c1ccc2ccccc2n1 (stereo unspecified)	-9.95
CC(O)CN1CCN(Cc2csc(-c3ncccn3)n2)CC1 (stereo unspecified)	5.4
Cc1nc(CN2CCC23CCN(C(=O)c2ccco2)CC3)cs1	-98.9
COc1cccc(C(=O)C2CCCN(c3cc(C#N)ccn3)C2)c1 (stereo unspecified)	1.85
CC(=O)NCC(=O)N1Cc2cnc(CC(C)C)nc2C1	-6.12
O=C(Nc1ccccc1)c1cccc(S(=O)(=O)NC[C@@H]2C[C@H](F)CN2)c1	2.83
Cn1ccnc1C1CCN(S(=O)(=O)c2ccc3oc(=O)[nH]c3c2)CC1	1.93
O=C(CCN1CCCC(CC2CC2)(C(=O)O)C1)NC1CCCC1 (stereo unspecified)	18.7
CSc1cccc(CN(C)C(=O)c2cccc(C3CCCNC3)c2)c1 (stereo unspecified)	-1.08
CCc1nnc(NC(=O)CCN2CC=C(c3cnn(C)c3)CC2)s1	2.66
Cc1cccc2c(=O)c(C(=O)N3CCCC4(CN(C)C(=O)O4)C3)c[nH]c12 (stereo unspecified)	10.5
CCC(C)Oc1ccc(CNCCNC(C)=O)cc1Cl (stereo unspecified)	1.12
CCc1ncc(C(=O)N(C)Cc2cc(-c3ccncc3)no2)cn1	-13.2

Structure (SMILES)	cytotoxicity at 10 µM [%]
Cc1ccc(CN(CCN(C)C)C(=O)Nc2ccc(C)c(C#N)c2)s1	5.57
Cc1nccn1CCCN1CCC(c2nccn2CC2CCC2)CC1	-20.8
Cc1ccccc1N1CCCN(C(=O)CC2CN(C(C)C)CCO2)CC1 (stereo unspecified)	-3.11
Cc1c(NC(=O)c2ncn[nH]2)cccc1C(=O)NC(C)(C)C	-8.93
Cc1cc(C(=O)NC(C)c2nnn[nH]2)c2cccc(C)c2n1 (stereo unspecified)	-16.4
Cc1ccccc1[C@@H]1CN(Cc2ccc(C(F)(F)F)nc2)C[C@H]1C(=O)O	5.33
CCc1nc(C2CCCN2Cc2cc(C)nc3ccccc23)no1 (stereo unspecified)	86
CCc1nc(C2CCCN(C(=O)c3ccccc3F)C2)no1 (stereo unspecified)	2.64
O=C(NCc1nn(-c2ccccc2)c2c1CCC2)C1CC1	-8.36
CCOCCN1CCC(C(=O)c2cc(F)ccc2F)CC1	-7.33
Cn1cc(NS(=O)(=O)c2ccc(C(F)(F)F)cc2)ccc1=O	6.08
CCn1cc(NC(=O)NCC(O)COc2ccccc2)cn1 (stereo unspecified)	-8.6
CCn1nc2c(cc1=O)CN(Cc1nc(-c3cccs3)no1)CC2	-8.99
NC(=O)C1CCCN(c2ccc(CNC(=O)c3cnsn3)cc2)C1 (stereo unspecified)	2.25
c1cc(CNCC2CNc3ccnn3C2)cc(OC2CCCC2)n1 (stereo unspecified)	-3.02
CCn1cnnc1CNC(=O)N(C)Cc1ccc2c(c1)OCO2	-5.83
CCN1CCN(CCNC(=O)c2ccn(-c3ccc(F)cc3)n2)CC1	-26.2
Cc1nc(C)n(C2CCCN(C(=O)c3cscn3)C2)n1 (stereo unspecified)	-8.78
Cc1nc(CN(C)CC2CCCN2c2cccnn2)nc2ccccc12 (stereo unspecified)	-6.31
CCCNC(=O)CNc1cc(C#N)ccc1OCC	-11.6
Cc1nc(C)n(CC2CCCN2Cc2nc(N)c3ccccc3n2)n1 (stereo unspecified)	-0.192
Cc1nc(C)n(CC2CCCN(Cc3nc(C4CC4)no3)C2)n1 (stereo unspecified)	-7.76
CN(Cc1cn2ccccc2c1C#N)C1CCCN(c2cccnn2)C1 (stereo unspecified)	-11.9

Structure (SMILES)	cytotoxicity at 10 µM [%]
Cn1ccnc1CN1CCCCC1Cn1cccn1 (stereo unspecified)	5.94
Cc1nc(CN2CCCN(C(=O)c3ccccn3)CC2)oc1C	0.289
CC(c1nc(C2CC2)no1)N1CCN(Cc2cccc(C#N)c2)CC1 (stereo unspecified)	3.92
COc1ccc(CN(C)[C@@H]2COC[C@H]2c2ccc(F)cc2)c(OC)c1	8.54
CC(C)NC(=O)[C@@]12CCO[C@@H]1CCN(Cc1ccco1)C2	-3.31
CC(C)NC(=O)N1CCC2(CCC(=O)N2CCN(C)C)CC1	-7.13
O=C(NCc1cn2c(n1)CN(CC1CCOCC1)CC2)C1CCC1	-12.1
c1cc(CN2C[C@@H]3OCCN(CC4CC4)[C@@H]3C2)n[nH]1	-109
CS(=O)(=O)N1CCC2(CC1)CC(NCC1CC1)c1ccccc12 (stereo unspecified)	-111
CCN1c2ccc(-c3cncn3CC(=O)NC(C)(C)C)cc2CC1C (stereo unspecified)	-0.579
Cc1nc(N2CCOCC2)nc2c1CCN(Cc1ccsc1)CC2	-130
COc1cccc(C(=O)N2CCc3nc(C4CCCN4)ncc3C2)c1 (stereo unspecified)	-7.28
O=C(NCCc1ccccn1)[C@@H]1CC[C@@H]2[C@@H](CCN2Cc2ccoc2)O1	8.21
Cc1ccc(CNC2CC3(CCN(CCO)CC3)c3ccccc32)s1 (stereo unspecified)	-108
O=C(c1ccccc1)N1CCC2(CC1)CNc1c(F)cccc12	7.33
CN(C)Cc1cncc2c1CCN(Cc1cnn(C)c1)C2	4.13
Cc1nnsc1CN1C[C@H]2CC[C@@H](C1)N(Cc1ccccc1)C2	9.47
CSc1ccccc1CN1C[C@@H]2CC[C@H]1CN(Cc1[nH]cnc1C)C2	-8.96
CC1(C)CC(n2cc3nc(N4CCOCC4)[nH]cc-3c2=O)CC(C)(C)N1	-19.9
